ChEMBL document CHEMBL4311941, “Development of Multifunctional Histone Deacetylase 6 Degraders with Potent Antimyeloma Activity” (J Med Chem, 2019)
Active and inactive are the calls of the source. No cut-off for these calls is given here.

What was measured:
[1] = biological target: T1, Cereblon/Ikaros (Homo sapiens) (UniProt Q96SW2+Q13422); assay: Protac activity at CRBN/IKZF1 in human MM1S cells assessed as IKZF1 degradation at 100 nM measured after 6 hrs by Western blot analysis; format: cell-based
[2] = biological target: T1, Cereblon/Ikaros (Homo sapiens); assay: Protac activity at CRBN/IKZF1 in human MM1S cells assessed as IKZF1 degradation at 100 nM measured after 4 hrs by Western blot analysis; format: cell-based
[3] = biological target: Protein cereblon/Zinc finger protein Aiolos (Homo sapiens) (UniProt Q96SW2+Q9UKT9); assay: Protac activity at CRBN/IKZF3 in human MM1S cells assessed as IKZF3 degradation measured after 6 hrs by Western blot analysis; format: cell-based
Chain of Protein cereblon/Zinc finger protein Aiolos (Homo sapiens) (Q96SW2 whole entry, looked up): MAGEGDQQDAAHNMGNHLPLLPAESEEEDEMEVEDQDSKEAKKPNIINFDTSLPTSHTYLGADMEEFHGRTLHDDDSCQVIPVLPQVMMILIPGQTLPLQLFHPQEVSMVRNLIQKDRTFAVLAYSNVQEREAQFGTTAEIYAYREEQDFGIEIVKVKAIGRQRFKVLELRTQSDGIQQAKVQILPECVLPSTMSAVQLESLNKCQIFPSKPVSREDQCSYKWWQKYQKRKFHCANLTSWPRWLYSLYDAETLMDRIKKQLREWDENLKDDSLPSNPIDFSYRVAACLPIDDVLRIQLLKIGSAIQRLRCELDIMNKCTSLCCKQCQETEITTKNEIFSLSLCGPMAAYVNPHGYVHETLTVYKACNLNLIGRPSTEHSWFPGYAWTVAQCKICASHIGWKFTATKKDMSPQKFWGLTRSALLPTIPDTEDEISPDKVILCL
Chain of Protein cereblon/Zinc finger protein Aiolos (Homo sapiens) (Q9UKT9 whole entry, looked up): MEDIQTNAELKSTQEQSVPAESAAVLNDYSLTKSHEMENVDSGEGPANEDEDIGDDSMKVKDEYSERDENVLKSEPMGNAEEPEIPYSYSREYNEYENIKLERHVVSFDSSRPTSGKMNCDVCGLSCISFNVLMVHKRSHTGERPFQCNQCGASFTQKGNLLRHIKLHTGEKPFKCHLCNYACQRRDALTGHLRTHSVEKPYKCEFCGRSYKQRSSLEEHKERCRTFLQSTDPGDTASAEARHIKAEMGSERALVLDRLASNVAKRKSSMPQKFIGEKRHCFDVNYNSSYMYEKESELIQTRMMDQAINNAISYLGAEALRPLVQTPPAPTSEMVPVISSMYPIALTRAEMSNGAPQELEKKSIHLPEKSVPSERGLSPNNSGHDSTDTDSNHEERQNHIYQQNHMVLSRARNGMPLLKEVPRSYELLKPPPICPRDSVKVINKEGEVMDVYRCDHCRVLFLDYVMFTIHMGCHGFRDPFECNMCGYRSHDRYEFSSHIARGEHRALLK

[4] = biological target: T2, Protein cereblon/Histone deacetylase 1 (Homo sapiens) (UniProt Q13547+Q96SW2); assay: Protac activity at CRBN/HDAC1 in human MM1S cells assessed as HDAC1 degradation measured after 6 hrs by Western blot analysis; format: cell-based
T2 sequence (Q13547 whole entry, looked up): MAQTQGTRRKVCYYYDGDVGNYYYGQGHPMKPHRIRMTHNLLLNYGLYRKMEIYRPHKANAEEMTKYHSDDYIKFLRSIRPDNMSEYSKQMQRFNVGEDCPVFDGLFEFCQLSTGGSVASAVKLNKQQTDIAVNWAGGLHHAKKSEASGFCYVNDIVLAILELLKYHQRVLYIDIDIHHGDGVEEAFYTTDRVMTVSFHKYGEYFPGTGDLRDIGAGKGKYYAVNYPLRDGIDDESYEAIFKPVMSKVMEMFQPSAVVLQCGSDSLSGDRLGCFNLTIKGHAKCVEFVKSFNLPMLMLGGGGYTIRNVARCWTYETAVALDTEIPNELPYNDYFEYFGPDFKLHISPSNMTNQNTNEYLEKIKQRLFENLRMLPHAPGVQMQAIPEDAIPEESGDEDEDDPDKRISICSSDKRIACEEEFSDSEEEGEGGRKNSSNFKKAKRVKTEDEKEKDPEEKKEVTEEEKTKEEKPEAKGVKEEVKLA
T2 sequence (Q96SW2 whole entry, looked up): as the sequence (Q96SW2 whole entry, looked up) above

[5] = biological target: T2, Protein cereblon/Histone deacetylase 1 (Homo sapiens); assay: Protac activity at CRBN/HDAC1 in human MM1S cells assessed as HDAC1 degradation at 100 nM measured up to 8 hrs by Western blot analysis; format: cell-based
[6] = biological target: T3, Protein cereblon/Protein deacetylase HDAC6 (Homo sapiens, UniProt Q9UBN7+Q96SW2); assay: Protac activity at CRBN/HDAC6 in human MCF7 cells assessed as HDAC6 degradation up to 10 uM incubated for 6 hrs by Western blot analysis; format: cell-based
T3 sequence (Q96SW2 whole entry, looked up, one chain of several): as the sequence (Q96SW2 whole entry, looked up) above

[7] = biological target: T4, Protein deacetylase HDAC6 (Homo sapiens, UniProt Q9UBN7); assay: Inhibition of human N-terminal tagged human HDAC6 expressed in HEK293T/17 using Ac-Gly-Ala-[Ac-Lys]-AMC as substrate preincubated for 10 mins followed by substrate addition and measured after 15 mins by fluorescence assay
T4 sequence (Q9UBN7 whole entry): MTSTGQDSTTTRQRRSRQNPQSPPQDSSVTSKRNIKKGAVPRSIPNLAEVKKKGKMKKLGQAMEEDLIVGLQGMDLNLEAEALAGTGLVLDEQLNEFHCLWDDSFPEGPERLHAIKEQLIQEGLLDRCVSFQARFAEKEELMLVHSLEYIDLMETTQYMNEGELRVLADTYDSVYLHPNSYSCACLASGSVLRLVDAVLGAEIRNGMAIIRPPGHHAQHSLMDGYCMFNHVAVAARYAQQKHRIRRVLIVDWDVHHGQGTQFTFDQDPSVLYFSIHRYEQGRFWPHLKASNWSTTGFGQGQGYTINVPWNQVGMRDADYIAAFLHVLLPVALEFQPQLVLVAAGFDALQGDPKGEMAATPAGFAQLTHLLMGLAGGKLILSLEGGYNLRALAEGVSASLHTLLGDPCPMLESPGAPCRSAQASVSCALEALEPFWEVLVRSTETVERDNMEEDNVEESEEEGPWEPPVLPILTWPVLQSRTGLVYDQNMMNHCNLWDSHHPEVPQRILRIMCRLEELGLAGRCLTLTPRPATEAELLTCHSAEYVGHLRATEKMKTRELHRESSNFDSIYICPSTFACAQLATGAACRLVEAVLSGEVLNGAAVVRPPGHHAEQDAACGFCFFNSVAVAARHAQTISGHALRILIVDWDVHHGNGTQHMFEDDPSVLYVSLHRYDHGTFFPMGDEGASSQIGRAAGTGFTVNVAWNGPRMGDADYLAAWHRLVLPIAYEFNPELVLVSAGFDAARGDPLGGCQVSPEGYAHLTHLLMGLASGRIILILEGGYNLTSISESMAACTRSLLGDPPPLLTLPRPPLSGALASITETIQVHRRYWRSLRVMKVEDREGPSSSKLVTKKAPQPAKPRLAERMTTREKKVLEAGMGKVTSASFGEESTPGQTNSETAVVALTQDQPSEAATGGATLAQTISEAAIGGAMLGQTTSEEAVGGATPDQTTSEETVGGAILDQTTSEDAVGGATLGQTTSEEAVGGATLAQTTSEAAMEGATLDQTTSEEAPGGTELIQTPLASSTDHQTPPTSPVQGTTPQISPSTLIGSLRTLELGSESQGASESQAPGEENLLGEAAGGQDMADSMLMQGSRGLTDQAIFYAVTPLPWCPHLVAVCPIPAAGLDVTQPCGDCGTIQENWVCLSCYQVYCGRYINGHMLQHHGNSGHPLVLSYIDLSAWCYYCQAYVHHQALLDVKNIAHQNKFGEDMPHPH

Histone deacetylase 8 = biological target: T5, Histone deacetylase 8 (Homo sapiens, UniProt Q9BY41); assay: Inhibition of human N-terminal tagged human HDAC8 expressed in HEK293T/17 using Boc-[TFA-Lys]-AMC as substrate preincubated for 10 mins followed by substrate addition and measured after 60 mins by fluorescence assay
T5 sequence (Q9BY41 whole entry): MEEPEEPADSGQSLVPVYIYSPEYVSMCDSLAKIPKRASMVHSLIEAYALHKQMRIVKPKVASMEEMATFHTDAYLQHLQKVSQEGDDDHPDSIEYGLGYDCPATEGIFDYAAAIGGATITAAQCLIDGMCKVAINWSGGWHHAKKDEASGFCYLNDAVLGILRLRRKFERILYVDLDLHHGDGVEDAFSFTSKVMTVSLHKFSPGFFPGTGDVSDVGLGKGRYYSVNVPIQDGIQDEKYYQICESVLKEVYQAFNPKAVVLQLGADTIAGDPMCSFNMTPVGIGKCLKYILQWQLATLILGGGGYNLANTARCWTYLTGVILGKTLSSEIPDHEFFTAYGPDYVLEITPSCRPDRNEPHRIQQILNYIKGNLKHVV

[8] = biological target: T3, Protein cereblon/Protein deacetylase HDAC6; assay: Protac activity at CRBN/HDAC6 in human MM1S cells assessed as HDAC6 degradation at 100 nM measured after 6 hrs in presence of NAE inhibitor MLN 4924 by Western blot analysis; format: cell-based
[9] = biological target: T2, Protein cereblon/Histone deacetylase 1 (Homo sapiens); assay: Protac activity at CRBN/HDAC1 in human MM1S cells assessed as HDAC1 degradation at 100 nM measured after 6 hrs in presence of proteasome inhibitor bortezomib by Western blot analysis; format: cell-based
MM1.S = assay: Effect on HDAC6 mRNA expression in human MM1S cells at 100 nM measured after 6 hrs by SYBR green dye-based qRT-PCR analysis; format: functional, cell-based
Summary of the method: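 After treatment, MM1S cells washed twice with cold PBS. Total RNA extracted and normalized, then reverse-transcribed. 10 ng cDNA amplified with SYBR Green: 50 °C 2 min, 95 °C 2 min, then 40 cycles of 95 °C 1 s / 60 °C 30 s, followed by a melt curve. Expression calculated by the 2−ΔΔCt method.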

Activity [1]: Active
Activity [2]: Active
Activity [3]: Dose-dependent effect
Activity [4]: inactive
Activity [5]: inactive
Activity [6]: Active
IC50 [7]: 8.7 nM
IC50 (Histone deacetylase 8): 300 to 30000 nM
Activity [8]: inactive
Activity [9]: inactive
SMILES: CCCCN(Cc1ccc(C(=O)NO)cc1)C(=O)Nc1ccc(OCCCCCn2cc(CNc3cccc4c3C(=O)N(C3CCC(=O)NC3=O)C4=O)nn2)cc1 (stereo unspecified)
Activity (MM1.S): Active
